Measurements reported in ChEMBL document CHEMBL4330096, “Discovery of potent and selective 5-azaindazole inhibitors of leucine-rich repeat kinase 2 (LRRK2) - Part 1” (Bioorg Med Chem Lett, 2019).

Legend:
[1] = Ratio of drug level in mouse brain to plasma; settings: read-out: BPR
How it was run: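 Mice; ratio based on total (not unbound) compound concentrations in brain versus plasma.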

[2] = molecular target: Calcium/calmodulin-dependent protein kinase kinase 2 (Homo sapiens) (UniProt Q96RR4); experiment: Inhibition of CAMKKb (unknown origin) at 1 uM relative to control
Chain of Calcium/calmodulin-dependent protein kinase kinase 2 (Homo sapiens) (Q96RR4 2-588 limits assumed): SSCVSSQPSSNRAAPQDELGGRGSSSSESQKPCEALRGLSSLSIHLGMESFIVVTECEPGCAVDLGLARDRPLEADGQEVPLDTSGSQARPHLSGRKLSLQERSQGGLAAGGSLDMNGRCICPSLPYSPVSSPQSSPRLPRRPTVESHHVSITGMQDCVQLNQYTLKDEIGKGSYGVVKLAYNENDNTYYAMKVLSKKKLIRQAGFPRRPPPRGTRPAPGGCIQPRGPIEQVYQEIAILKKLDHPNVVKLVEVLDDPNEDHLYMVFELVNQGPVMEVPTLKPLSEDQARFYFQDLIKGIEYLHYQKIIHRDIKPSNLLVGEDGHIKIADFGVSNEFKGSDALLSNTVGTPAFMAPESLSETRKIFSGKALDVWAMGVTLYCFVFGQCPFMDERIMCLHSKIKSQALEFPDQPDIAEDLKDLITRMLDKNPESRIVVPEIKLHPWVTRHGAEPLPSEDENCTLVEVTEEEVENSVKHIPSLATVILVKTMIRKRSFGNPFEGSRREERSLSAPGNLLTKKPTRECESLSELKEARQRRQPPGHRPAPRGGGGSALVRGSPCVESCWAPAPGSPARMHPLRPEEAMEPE
How it was run: (§1)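 Single-point screen of each compound against a panel of 59 protein kinases, at 1 or 10 μM. The panel data are also summarised as a rescaled geometric mean selectivity score.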

[3] = molecular target: Serine/threonine-protein kinase 26 (Homo sapiens) (UniProt Q9P289); experiment: Inhibition of MST4 (unknown origin) at 1 uM relative to control
Chain of Serine/threonine-protein kinase 26 (Homo sapiens) (Q9P289 2-416 limits assumed): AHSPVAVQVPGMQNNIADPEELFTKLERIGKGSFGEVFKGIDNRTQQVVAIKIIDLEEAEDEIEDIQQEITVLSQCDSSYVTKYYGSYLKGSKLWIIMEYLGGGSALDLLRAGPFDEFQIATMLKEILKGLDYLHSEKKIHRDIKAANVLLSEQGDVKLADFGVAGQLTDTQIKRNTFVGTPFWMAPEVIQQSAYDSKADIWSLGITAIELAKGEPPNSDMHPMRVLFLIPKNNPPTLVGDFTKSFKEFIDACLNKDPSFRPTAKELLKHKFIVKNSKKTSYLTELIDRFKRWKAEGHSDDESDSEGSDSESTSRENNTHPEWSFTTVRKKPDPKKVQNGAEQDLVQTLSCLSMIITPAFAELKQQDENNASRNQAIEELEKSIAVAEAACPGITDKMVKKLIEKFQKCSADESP
How it was run: (§2)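 Single-concentration screen of each compound against a 59-protein-kinase panel, run at 10 µM or 1 µM. Activity relative to control is shown as a heat map across the panel.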

[4] = molecular target: AMP-activated protein kinase, AMPK (Homo sapiens) (UniProt P54646+O43741+P54619+Q9UGJ0+Q9Y478+Q13131+Q9UGI9); experiment: Inhibition of AMPK (unknown origin) at 1 uM relative to control; type: protein-complex assay; how it was run: as §1
[5] = molecular target: Serine/threonine-protein kinase PLK1 (Homo sapiens) (UniProt P53350); experiment: Inhibition of PLK1 (unknown origin) at 1 uM relative to control; how it was run: as §2
Chain of Serine/threonine-protein kinase PLK1 (Homo sapiens) (P53350 whole entry): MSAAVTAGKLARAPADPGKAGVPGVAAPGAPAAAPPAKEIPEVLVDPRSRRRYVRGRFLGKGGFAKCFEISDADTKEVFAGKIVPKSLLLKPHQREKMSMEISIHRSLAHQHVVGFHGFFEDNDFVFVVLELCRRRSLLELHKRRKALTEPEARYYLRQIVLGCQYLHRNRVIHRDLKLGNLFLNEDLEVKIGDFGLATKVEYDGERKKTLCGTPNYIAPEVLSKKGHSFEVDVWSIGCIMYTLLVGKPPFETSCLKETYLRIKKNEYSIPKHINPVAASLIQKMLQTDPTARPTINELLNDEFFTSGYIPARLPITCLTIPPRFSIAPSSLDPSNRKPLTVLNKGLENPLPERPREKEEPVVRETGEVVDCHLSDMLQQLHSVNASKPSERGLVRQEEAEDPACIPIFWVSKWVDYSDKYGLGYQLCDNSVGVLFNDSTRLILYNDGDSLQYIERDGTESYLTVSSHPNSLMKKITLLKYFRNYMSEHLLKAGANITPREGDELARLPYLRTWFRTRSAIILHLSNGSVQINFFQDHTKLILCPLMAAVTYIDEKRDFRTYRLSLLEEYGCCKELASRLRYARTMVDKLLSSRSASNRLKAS

[6] = molecular target: CDK2/Cyclin A2 (Homo sapiens) (UniProt P24941+P20248); experiment: Inhibition of CDK2/cyclinA (unknown origin) at 1 uM relative to control; type: protein-complex assay; how it was run: as §1
[7] = Lipophilicity, log D of the compound at pH 7.4; type: physicochemical; settings: buffer

| SMILES | Kp [1] | inhibition [2] [%] | inhibition [3] [%] | inhibition [4] [%] | inhibition [5] [%] | inhibition [6] [%] | logD [7] |
| --- | --- | --- | --- | --- | --- | --- | --- |
| Cc1n[nH]c2ccnc(NC3CCCCC3)c12 | 4 | – | – | – | – | – | – |
| CC(C)n1cc(-c2n[nH]c3ccnc(OC4CCOCC4)c23)cn1 | – | 1 | 47 | 19 | 0 | 66 | – |
| Cc1n[nH]c2ccnc(OC3CCCCC3)c12 | – | – | – | – | – | – | > 4 |
| c1cc(-c2n[nH]c3ccnc(OC4CCOCC4)c23)cc(N2CCOCC2)n1 | – | 0 | 3 | 0 | 0 | 23 | – |
